Assay results from different studies.
Protocols differ between the studies behind these lines. pIC50: −log10 of the molar value.
LATS2: Serine/threonine-protein kinase LATS2 (LATS2, Homo sapiens, UniProt Q9NRM7)
AKR1B1: Aldo-keto reductase family 1 member B1 (AKR1B1, Homo sapiens, UniProt P15121)

Structure (SMILES) | target | test | pIC50
C=CC(=O)N1CCN(c2nc(=O)n(-c3c(C)ccnc3C(C)C)c3nc(-c4c(O)cccc4F)c(F)cc23)[C@@H](C)C1 | GTPase HRas (HRAS, Homo sapiens, UniProt P01112, C181S/C184S/C186S/G12C) | enzyme activity, inhibitor | 7.06
OC1(c2ccc(-c3ccnc4[nH]cc(F)c34)cc2)CCCNC1 (stereo not drawn) | LATS2 | enzyme activity, inhibitor, radiometric | 8.00
COc1cc(/C=N/NC(=S)N/N=C/c2ccc(N(C)C)cc2)ccc1Oc1ccnc2cc(Cl)ccc12 | AKR1B1 | enzyme activity, inhibitor, absorbance | 4.98
COc1cc(CN(CCN)C(=O)c2cccs2)ccc1OCc1ccccc1 | Transient receptor potential cation channel subfamily M member 8 (TRPM8, Homo sapiens, UniProt Q7Z2W7) | ion current, inhibitor, patch clamp | 7.92
OC1(c2ccc(-c3ccnc4[nH]cc(F)c34)cc2)CCCNCC1 (stereo not drawn) | LATS2 | enzyme activity, inhibitor, radiometric | 7.92
CC(C)C[C@H](NP(=O)(O)O[C@@H]1O[C@@H](C)[C@H](O)[C@@H](O)[C@H]1O)C(=O)N[C@@H](Cc1c[nH]c2ccccc12)C(=O)O | Neprilysin (MME, Homo sapiens, UniProt P08473) | enzyme activity, inhibitor | 6.24
COc1c(Cl)cccc1Nc1c(-c2ccncc2OC[C@@H]2COCCO2)[nH]c2c1C(=O)NCC2 | Tyrosine-protein kinase Lck, phosphorylated (LCK, Homo sapiens, UniProt P06239) | enzyme activity, inhibitor, TR-FRET | 5.95
Cc1cc(-c2ccnc3[nH]cc(F)c23)cc(F)c1[C@@]1(O)[C@H](C)CN(C(=O)CN)C[C@@H]1C | LATS2 | enzyme activity, inhibitor, radiometric | 8.59
COc1cc(/C=N/NC(=S)N/N=C/c2ccc(F)cc2)ccc1Oc1ccnc2cc(Cl)ccc12 | AKR1B1 | enzyme activity, inhibitor, absorbance | 4.71
Cc1cc(-c2cc(O)ccc2Cl)cc2nnc(Nc3ccc(OCCN4CCCC4)cc3)nc12 | Tyrosine-protein kinase Lck (LCK, Homo sapiens, UniProt P06239) | cell-free assay | 9.53
COc1cc(/C=N/NC(=S)N/N=C/c2ccc(Br)cc2)ccc1Oc1ccnc2cc(Cl)ccc12 | AKR1B1 | enzyme activity, inhibitor, absorbance | 5.05
CC1CNCCC1(O)c1ccc(-c2ccnc3[nH]cc(F)c23)cc1 (stereo not drawn) | LATS2 | enzyme activity, inhibitor, radiometric | 8.25
Nc1cnccc1Nc1ccc(Cl)c(Cl)c1 | Endonuclease 8-like 1 (NEIL1, Homo sapiens, UniProt Q96FI4) | enzyme activity, inhibitor | < 4.00
Cc1cc(-c2ccnc3[nH]cc(F)c23)cc(F)c1[C@@]1(O)[C@H](C)CN(C2CCS(=O)(=O)CC2)C[C@@H]1C | LATS2 | target engagement in cells, BRET | 7.44
COc1cc(/C=N/NC(=S)NN=Cc2ccncc2)ccc1Oc1ccnc2cc(Cl)ccc12 | AKR1B1 | enzyme activity, inhibitor, absorbance | 5.00
